Series [1] relates to Saccharomyces cerevisiae. Nature of the series: Antimicrobial activity against Saccharomyces cerevisiae ATCC 9763 after 24 hrs by broth microdilution assay. The following applies: ATCC 9763, 24 h. It is filed as functional. In outline: (§1)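 Broth dilution MIC. Stock is 10 mg compound in 1 mL DMSO, serially diluted in Mueller–Hinton broth for bacteria or Sabouraud liquid medium for yeasts and mould. Tubes are inoculated at 10⁵ cfu/mL and incubated at 37 °C for 24 h. Controls are medium alone and medium with DMSO at matching dilutions. MIC is the lowest concentration giving complete growth inhibition.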

The subject of series [2] is Enterococcus faecalis. Nature of the series: Antimicrobial activity against Streptococcus faecalis ATCC 14506 after 24 hrs by broth microdilution assay. The settings on record: ATCC 14506, 24 h. It is filed as functional. A digest of the protocol: as §1
In general terms: Dilution methods test growth across graded concentrations, often in twofold steps.

For series [3], the system named is Candida tropicalis. Nature of the series: Antimicrobial activity against Candida tropicalis ATCC 1369 after 24 hrs by broth microdilution assay. In kind it is functional. The following applies: ATCC 1369, 24 h. In outline: as §1
The subject of series [4] is Bacillus subtilis. The series is described as follows: Antimicrobial activity against Bacillus subtilis ATCC 60511 after 24 hrs by broth microdilution assay. It is filed as functional. The settings on record: ATCC 60511, 24 h. A digest of the protocol:
as §1

The subject of series [5] is Klebsiella pneumoniae. Nature of the series: Antimicrobial activity against Klebsiella pneumoniae ATCC 10031 after 24 hrs by broth microdilution assay. In kind it is functional. The settings on record: ATCC 10031, 24 h. A digest of the protocol: as §1
The test system of series [6] is Staphylococcus aureus. Nature of the series: Antimicrobial activity against Staphylococcus aureus ATCC 11632 after 24 hrs by broth microdilution assay. The following applies: ATCC 11632, 24 h. In kind it is functional. A digest of the protocol:
as §1

Series [7] has as its system Mycobacterium tuberculosis. Nature of the series: Antimycobacterial activity against Mycobacterium tuberculosis H37Rv after 21 days by broth dilution assay. It is filed as functional. The settings on record: 504 h. A digest of the protocol:
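Middlebrook 7H9 broth with 10% albumin-dextrose-catalase and 0.2% glycerol; frozen culture thawed, diluted to 10⁵ cfu/mL and used as inoculum. Compounds taken up in DMSO and diluted twice in broth, 1.3% DMSO final. Incubated at 37 °C. Growth judged by eye against drug-free and inoculum-free controls and isoniazid. MIC is the lowest concentration inhibiting ≥99% of the starting population.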

The subject of series [8] is Pseudomonas aeruginosa. The series is described as follows: Antimicrobial activity against Pseudomonas aeruginosa ATCC 10145 after 24 hrs by broth microdilution assay. It is filed as functional. The settings on record: ATCC 10145, 24 h. A digest of the protocol: as §1
In series [9] the test system is A549. Nature of the series: Cytotoxicity against human A549 cells at 250 uM. In kind it is cell-based. The settings on record: a549, 250 µM. A digest of the protocol:
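A549 lung adenocarcinoma cells are grown with fetal bovine serum. Compounds are taken from 10 mM DMSO stocks stored at −20 °C and diluted in culture medium, with treatments at 50–250 µM. Viability is read by MTT assay against untreated cells and a DMSO vehicle control.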

In series [10] the test system is Aspergillus niger. Nature of the series: Antimicrobial activity against Aspergillus niger ATCC 6275 after 24 hrs by broth microdilution assay. In kind it is functional. The settings on record: ATCC 6275, 24 h. A digest of the protocol:
as §1

Series [11] concerns Escherichia coli. The series is described as follows: Antimicrobial activity against Escherichia coli ATCC 10536 after 24 hrs by broth microdilution assay. It is filed as functional. The following applies: ATCC 10536, 24 h. In outline:
as §1

≈ marks a conversion by molar mass, not a printed value.

In general, MIC refers to the lowest concentration found to suppress growth. As for `CC(=O)N1N=C(c2nc(C(C)C)cs2)OC1(C)c1ccc(Cl)cc1` (stereo not drawn), the MIC in series [1] was found to be 62.5 µg/mL (≈ 172 µM); in series [2], 62.5 µg/mL (≈ 172 µM); in series [3], 31.2 µg/mL (≈ 85.9 µM); in [4], 31.2 µg/mL (≈ 85.9 µM); in series [5], 8 µg/mL (≈ 22 µM); in series [6] it was 16 µg/mL (≈ 44 µM). Also, the MIC in series [7] came out at 16 µg/mL (≈ 44 µM); in series [8], 8 µg/mL (≈ 22 µM); in series [10], 62.5 µg/mL (≈ 172 µM); in series [11], 8 µg/mL (≈ 22 µM). For the same molecule, in series [9], the Activity result is “Toxic”.
On to `CC(=O)N1N=C(c2nc(C(C)C)cs2)OC1(C)c1ccc([N+](=O)[O-])cc1` (stereo not drawn), for which the MIC in [1] came out at 31.2 µg/mL (≈ 83.5 µM); in series [2] it was 62.5 µg/mL (≈ 167 µM); in [3], 62.5 µg/mL (≈ 167 µM); in series [4] it was 62.5 µg/mL (≈ 167 µM); in series [5], 62.5 µg/mL (≈ 167 µM); in series [6], 31.2 µg/mL (≈ 83.5 µM). Besides, the MIC stood at 125 µg/mL (≈ 334 µM) in [7], 31.2 µg/mL (≈ 83.5 µM) in [8], 31.2 µg/mL (≈ 83.5 µM) in series [10] and 16 µg/mL (≈ 42.7 µM) in series [11].
Consider `CC(C)c1csc(-c2nnc(-c3ccccc3)o2)n1`, for which the MIC in series [1] came out at 62.5 µg/mL (≈ 230 µM); in [2], 16 µg/mL (≈ 59 µM); in series [3], 125 µg/mL (≈ 461 µM); in series [4], 62.5 µg/mL (≈ 230 µM); in series [5] it was 250 µg/mL (≈ 921 µM); in series [6] it was 31.2 µg/mL (≈ 115 µM). Also, the MIC worked out at 31.2 µg/mL (≈ 115 µM) in [7], 62.5 µg/mL (≈ 230 µM) in series [8], 125 µg/mL (≈ 461 µM) in series [10] and 125 µg/mL (≈ 461 µM) in [11].
For the molecule `CC(C)c1csc(-c2nnc(-c3ccc(Cl)cc3)o2)n1`, the MIC was 62.5 µg/mL (≈ 204 µM) in series [1]; 8 µg/mL (≈ 26.2 µM) in series [2]; 125 µg/mL (≈ 409 µM) in series [3]; 4 µg/mL (≈ 13.1 µM) in series [4]; 125 µg/mL (≈ 409 µM) in series [5]; 8 µg/mL (≈ 26.2 µM) in series [6]. In addition, the MIC worked out at 4 µg/mL (≈ 13.1 µM) in [7], 125 µg/mL (≈ 409 µM) in [8], 62.5 µg/mL (≈ 204 µM) in series [10] and 125 µg/mL (≈ 409 µM) in series [11].
For the molecule `CC(=O)N1N=C(c2nc(C(C)C)cs2)OC1(C)c1ccc(Br)cc1` (stereo not drawn), the MIC in series [1] came out at 31.2 µg/mL (≈ 76.5 µM); in series [2], 16 µg/mL (≈ 39.2 µM); in [3], 31.2 µg/mL (≈ 76.5 µM); in series [4], 31.2 µg/mL (≈ 76.5 µM); in [5] it was 16 µg/mL (≈ 39.2 µM); in series [6] it was 16 µg/mL (≈ 39.2 µM). For the same molecule, the MIC was 125 µg/mL (≈ 306 µM) in series [7], 16 µg/mL (≈ 39.2 µM) in [8], 31.2 µg/mL (≈ 76.5 µM) in series [10] and 62.5 µg/mL (≈ 153 µM) in [11].
On to `CC(=O)N1N=C(c2nc(C(C)C)cs2)OC1(C)c1ccc(C)cc1` (stereo not drawn), for which the MIC in [1] amounted to 16 µg/mL (≈ 46.6 µM); in series [2] it was 125 µg/mL (≈ 364 µM); in series [3], 31.2 µg/mL (≈ 91 µM); in series [4], 16 µg/mL (≈ 46.6 µM); in series [5], 31.2 µg/mL (≈ 91 µM); in [6], 125 µg/mL (≈ 364 µM). Further, the MIC in series [7] stood at 31.2 µg/mL (≈ 91 µM); in [8] it was 125 µg/mL (≈ 364 µM); in [10], 31.2 µg/mL (≈ 91 µM); in [11], 16 µg/mL (≈ 46.6 µM).
For the molecule `CC(C)c1csc(-c2nnc(-c3ccc(O)cc3)o2)n1`, the MIC in [1] stood at 62.5 µg/mL (≈ 218 µM); in [2] it was 62.5 µg/mL (≈ 218 µM); in series [3] it was 125 µg/mL (≈ 435 µM); in series [4], 31.2 µg/mL (≈ 109 µM); in [5], 62.5 µg/mL (≈ 218 µM); in [6] it was 62.5 µg/mL (≈ 218 µM). The minimum inhibitory concentration (MIC) in series [7] came to 125 µg/mL (≈ 435 µM); in series [8], 62.5 µg/mL (≈ 218 µM); in [10], 125 µg/mL (≈ 435 µM); in series [11], 62.5 µg/mL (≈ 218 µM).
For `CC(C)c1csc(-c2nnc(S)n2/N=C/c2ccc(N(C)C)cc2)n1`, the MIC is 31.2 µg/mL (≈ 83.9 µM) in series [1]; 125 µg/mL (≈ 336 µM) in [2]; 125 µg/mL (≈ 336 µM) in [3]; 31.2 µg/mL (≈ 83.9 µM) in series [4]; 16 µg/mL (≈ 43 µM) in series [5]; 16 µg/mL (≈ 43 µM) in series [6]. The MIC in series [7] stood at 125 µg/mL (≈ 336 µM); in series [8] it was 16 µg/mL (≈ 43 µM); in series [10] it was 16 µg/mL (≈ 43 µM); in series [11] it was 16 µg/mL (≈ 43 µM).
As to `Cc1ccc(/C=N/n2c(S)nnc2-c2nc(C(C)C)cs2)cc1`, the MIC is 31.2 µg/mL (≈ 91 µM) in series [1]; 125 µg/mL (≈ 364 µM) in series [2]; 31.2 µg/mL (≈ 91 µM) in [3]; 31.2 µg/mL (≈ 91 µM) in series [4]; 125 µg/mL (≈ 364 µM) in series [5]; 31.2 µg/mL (≈ 91 µM) in series [6]. Besides, the MIC turned out to be 32.5 µg/mL (≈ 94.6 µM) in [7], 31.2 µg/mL (≈ 91 µM) in series [8], 16 µg/mL (≈ 46.6 µM) in series [10] and 125 µg/mL (≈ 364 µM) in [11]. In addition, the Activity in [9] is 50%.
`CC(C)c1csc(-c2nnc(S)n2/N=C/c2ccccc2Cl)n1`: the minimal inhibitory concentration (MIC) stood at 31.2 µg/mL (≈ 85.9 µM) in series [1]; 8 µg/mL (≈ 22 µM) in series [2]; 31.2 µg/mL (≈ 85.9 µM) in series [3]; 4 µg/mL (≈ 11 µM) in series [4]; 8 µg/mL (≈ 22 µM) in [5]; 31.2 µg/mL (≈ 85.9 µM) in [6]. Besides, the MIC is 4 µg/mL (≈ 11 µM) in [7], 16 µg/mL (≈ 44 µM) in series [8], 16 µg/mL (≈ 44 µM) in series [10] and 62.5 µg/mL (≈ 172 µM) in series [11]. Also, in [9], the Activity is 50%.
